Source: ChEMBL document CHEMBL1268842, “Discovery of N-benzyl-2-[(4S)-4-(1H-indol-3-ylmethyl)-5-oxo-1-phenyl-4,5-dihydro-6H-[1,2,4]triazolo[4,3-a][1,5]benzodiazepin-6-yl]-N-isopropylacetamide, an orally active, gut-selective CCK1 receptor agonist for the potential treatment of obesity” (Bioorg Med Chem Lett, 2010)
≈ marks a conversion by molar mass, not a printed value. Calls of active or inactive are those of the source. The calls are words filed in the database; no cut-off is given here.

Legend:
[1] = Blood clearance predicted from rat liver microsomes; conditions: whole blood
[2] = target: T1, Gastrin/cholecystokinin type B receptor (Homo sapiens) (UniProt P32239); experiment: Agonist activity at CCK2 receptor assessed as calcium mobilization by FLIPR assay; assay type: functional
T1 sequence (whole entry): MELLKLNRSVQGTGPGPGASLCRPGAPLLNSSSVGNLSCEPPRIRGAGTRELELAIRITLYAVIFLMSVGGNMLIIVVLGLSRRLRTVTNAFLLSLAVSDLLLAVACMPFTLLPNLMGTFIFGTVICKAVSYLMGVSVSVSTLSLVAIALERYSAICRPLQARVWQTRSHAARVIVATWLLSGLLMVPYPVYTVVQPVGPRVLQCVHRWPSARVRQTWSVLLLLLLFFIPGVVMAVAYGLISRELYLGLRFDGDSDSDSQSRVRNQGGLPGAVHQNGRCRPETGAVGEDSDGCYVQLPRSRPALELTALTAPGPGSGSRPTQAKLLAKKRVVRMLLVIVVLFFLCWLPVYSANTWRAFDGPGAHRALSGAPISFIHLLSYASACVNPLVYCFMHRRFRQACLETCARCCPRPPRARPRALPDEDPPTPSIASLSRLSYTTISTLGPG

[3] = Cmax in Sprague-Dawley rat at 6 mg/kg, po by HPLC/MS/MS analysis; assay type: ADME, organism-based; design: dose 6 mg/kg, route oral; conditions: in vivo
In short: (§1)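 Male Sprague-Dawley rats, n of 3, given a single 3.0 mg/kg iv dose or 6.0 mg/kg po dose. Plasma exposure was followed over time. Values are mean with standard deviation.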

Mus musculus [4] = experiment: Induction of emptying of gallbladder in C57BL/6J mouse at 6 mg/kg, po administered via SDD formulation measured at 1 hr; assay type: functional
In short: (§2)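 Mouse gallbladder emptying model. Compounds were given orally, as amorphous material unless noted or as an SDD formulation where stated. Gallbladder emptying (%) was read at 1 h after 6 mg/kg. Gallbladder refilling was assessed at 24 h.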

[5] = Oral bioavailability in Sprague-Dawley rat at 6 mg/kg by HPLC/MS/MS analysis; assay type: ADME, organism-based; conditions: in vivo
In short: as §1

[6] = target: T2, Cholecystokinin receptor type A (Homo sapiens) (UniProt P32238); experiment: Agonist activity at human CCK1 receptor expressed in CHO cells assessed as induction of calcium release by FLIPR assay relative to CCK8; assay type: functional, cell-based
T2 sequence (whole entry): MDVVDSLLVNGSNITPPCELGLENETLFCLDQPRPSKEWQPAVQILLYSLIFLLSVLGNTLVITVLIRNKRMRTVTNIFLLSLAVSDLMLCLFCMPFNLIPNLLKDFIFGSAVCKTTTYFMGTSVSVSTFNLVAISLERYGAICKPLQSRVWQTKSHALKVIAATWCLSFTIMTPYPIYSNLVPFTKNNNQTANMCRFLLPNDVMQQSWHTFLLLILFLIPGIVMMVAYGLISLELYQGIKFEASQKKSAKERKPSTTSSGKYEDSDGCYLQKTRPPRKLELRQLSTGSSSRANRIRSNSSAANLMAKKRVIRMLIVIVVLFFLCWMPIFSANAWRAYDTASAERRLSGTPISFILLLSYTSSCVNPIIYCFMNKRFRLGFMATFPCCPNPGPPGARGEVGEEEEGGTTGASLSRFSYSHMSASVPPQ
In short: (§3)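 Calcium release was measured by FLIPR at the human CCK1 receptor. EC50 and efficacy were expressed as % agonism versus CCK-8. Values are mean ± standard error of at least three independent experiments.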

[7] = Intrinsic clearance in human liver microsomes; assay type: ADME, Microsome
Rattus norvegicus [8] = experiment: Biliary clearance in Sprague-Dawley rat at 3 mg/kg, iv by HPLC/MS/MS analysis; assay type: ADME, organism-based; design: dose 3 mg/kg, route intravenous; conditions: in vivo
Rattus norvegicus [9] = experiment: Tmax in Sprague-Dawley rat at 6 mg/kg, po by HPLC/MS/MS analysis; assay type: ADME, organism-based; design: dose 6 mg/kg, route oral; conditions: in vivo
In short: as §1

[10] = Volume of distribution at steady state in Sprague-Dawley rat at 3 mg/kg, iv by HPLC/MS/MS analysis; assay type: ADME, organism-based; design: dose 3 mg/kg, route intravenous; conditions: in vivo, read-out: Vdss
In short: as §1

[11] = Lipophilicity, log D of the compound at pH 7.4; assay type: physicochemical; conditions: buffer
[12] = AUC (0 to tlast) in Sprague-Dawley rat at 6 mg/kg, po by HPLC/MS/MS analysis; assay type: ADME, organism-based; design: dose 6 mg/kg, route oral; conditions: plasma
In short: as §1

[13] = Plasma clearance in Sprague-Dawley rat at 3 mg/kg, iv by HPLC/MS/MS analysis; assay type: ADME, organism-based; design: dose 3 mg/kg, route intravenous
In short: as §1

[14] = Kinetic solubility of the compound at pH 6.5; assay type: physicochemical; conditions: buffer
Rattus norvegicus [15] = experiment: fCmax in Sprague-Dawley rat at 6 mg/kg, po by HPLC/MS/MS analysis; assay type: ADME, organism-based; design: dose 6 mg/kg, route oral; conditions: in vivo
In short: as §1

[16] = Half life in Sprague-Dawley rat at 3 mg/kg, iv by HPLC/MS/MS analysis; assay type: ADME, organism-based; design: dose 3 mg/kg, route intravenous; conditions: in vivo
In short: as §1

Rattus norvegicus [17] = experiment: Antiobesity activity in Sprague-Dawley rat assessed as reduction in spontaneous food intake at 6 mg/kg, po administered via SDD formulation measured at 4 hrs; assay type: functional
In short: (§4)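 Rats were dosed orally at 6 mg/kg, as amorphous material unless stated or as a solid spray-dried dispersion (SDD). Spontaneous food intake was measured against vehicle at 4 h post-dose, and at 12 h where stated. Significance was P <0.05 versus vehicle unless noted.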

Rattus norvegicus [18] = species on record: Rattus norvegicus; conditions: Sprague-Dawley, 6 mg/kg
Rattus norvegicus [19] = experiment: Antiobesity activity in Sprague-Dawley rat assessed as reduction in spontaneous food intake at 6 mg/kg, po measured at 4 hrs in presence of 20 mg/kg CCK1R antagonist lorglumide relative to vehicle; assay type: functional
Rattus norvegicus [20] = experiment: Antiobesity activity in Sprague-Dawley rat assessed as reduction in spontaneous food intake at 6 mg/kg, po measured at 4 hrs relative to vehicle; assay type: functional; design: scale not given: the % may be the effect or the level left
In short: as §4

[21] = AUC (0 to tlast) in Sprague-Dawley rat at 3 mg/kg, iv by HPLC/MS/MS analysis; assay type: ADME, organism-based; design: dose 3 mg/kg, route intravenous; conditions: plasma
In short: as §1

[22] = target: T1, Gastrin/cholecystokinin type B receptor (Homo sapiens); experiment: Agonist activity at CCK2 receptor by [35S]GTPgammaS binding assay; assay type: functional
Mus musculus [23] = experiment: Induction of emptying of gallbladder in C57BL/6J mouse at 6 mg/kg, po measured at 1 hr; assay type: functional
In short: as §2

Mus musculus [24] = experiment: Induction of emptying of gallbladder in C57BL/6J mouse at 6 mg/kg, po measured at 24 hrs; assay type: functional
In short: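 Mice dosed orally; compound given as amorphous solid unless noted, with one analog in spray-dried dispersion formulation. Read-out is % gallbladder emptying after dosing.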

[25] = Biliary clearance in Sprague-Dawley rat assessed as parent compound excretion into bile at 3 mg/kg, iv by HPLC/MS/MS analysis; assay type: ADME, organism-based; design: dose 3 mg/kg, route intravenous; conditions: read-out: Activity
[26] = target: T3, Cholecystokinin receptor type A (Rattus norvegicus, UniProt P30551); experiment: Agonist activity at rat CCK1 receptor expressed in CHO cells assessed as induction of calcium release by FLIPR assay; assay type: functional, cell-based
T3 sequence (P30551 whole entry): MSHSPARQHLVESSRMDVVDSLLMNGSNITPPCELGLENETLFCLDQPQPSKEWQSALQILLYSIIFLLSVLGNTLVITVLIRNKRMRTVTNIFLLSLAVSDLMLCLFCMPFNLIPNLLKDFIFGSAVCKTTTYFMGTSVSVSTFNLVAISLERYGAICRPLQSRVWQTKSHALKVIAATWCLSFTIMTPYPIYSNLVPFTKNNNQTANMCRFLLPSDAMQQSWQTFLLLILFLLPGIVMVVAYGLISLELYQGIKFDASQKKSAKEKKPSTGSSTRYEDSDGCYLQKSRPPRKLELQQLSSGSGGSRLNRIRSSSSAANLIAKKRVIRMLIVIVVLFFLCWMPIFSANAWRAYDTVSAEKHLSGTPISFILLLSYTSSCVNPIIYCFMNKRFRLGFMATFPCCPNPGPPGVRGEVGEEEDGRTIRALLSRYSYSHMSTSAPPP
In short: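 Calcium release was measured by FLIPR at the rat CCK1 receptor to give EC50. Values are mean ± standard error of at least two independent experiments.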

[27] = target: T3, Cholecystokinin receptor type A; experiment: Displacement of [125I]CCK8 from rat CCK1 receptor expressed in CHO cells; assay type: cell-based
In short: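 Binding IC50 at the rat CCK1 receptor. Values are mean ± standard error of at least two independent experiments.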

[28] = target: T4, Cholecystokinin receptor type A (Homo sapiens, UniProt P32238); experiment: Agonist activity at human CCK1 receptor expressed in CHO cells assessed as induction of calcium release by FLIPR assay; assay type: functional, cell-based
T4 sequence (P32238 whole entry): T2 sequence (whole entry)
In short: as §3

[29] = target: T4, Cholecystokinin receptor type A; experiment: Displacement of [125I]CCK8 from human CCK1 receptor expressed in CHO cells; assay type: cell-based
In short: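 Binding IC50 at the human CCK1 receptor. Values are mean ± standard error of at least three independent experiments.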

Rattus norvegicus [30] = experiment: Antiobesity activity in Sprague-Dawley rat assessed as reduction in spontaneous food intake at 6 mg/kg, po measured at 4 hrs; assay type: functional
In short: as §4

| Compound | Activity [2] | Activity [6] [%] | CLint scaled [7] [mL/min/kg] | solubility kinetic [14] [µM] | Activity [22] | Activity (Mus musculus [23]) [%] | EC50 [26] [nM] | IC50 [27] [nM] | EC50 [28] [nM] | logD ([11]; read-out: logD) | IC50 [29] [nM] | inhibition in vivo at 6 mg/kg (Rattus norvegicus [30]) [%] | also measured |
| --- | --- | --- | --- | --- | --- | --- | --- | --- | --- | --- | --- | --- | --- |
| CC(C)N(Cc1ccccc1)C(=O)CN1C(=O)[C@@H](Cc2c[nH]c3ccccc23)c2nnc(-c3ccccc3)n2-c2ccccc21 [CE-326597] | inactive | 53 | 199 | 0.94 (≈ 0.559 µg/mL) | inactive |  |  |  |  |  |  |  | clearance [1]: 47 mL/min/kg; Cmax [3]: 14.6 ng/mL; Activity (Mus musculus [4]): 91%; bioavailability [5]: 1%; CL_biliary (Rattus norvegicus [8]): 0.0277 mL/min/kg; Tmax (Rattus norvegicus [9]): 1.33 h; Vd [10]: 3.7 L/kg; logD [11]: 3.39; AUC(0-t) [12]: 42.5 ng·h/mL; clearance [13]: 41.7 mL/min/kg; fCmax (Rattus norvegicus [15]): 0.98 nM; half-life [16]: 1.37 h; inhibition in vivo at 6 mg/kg (Rattus norvegicus [17]): 56%; inhibition (Rattus norvegicus [18]): Active; inhibition (INH) (Rattus norvegicus [19]): 2.4%; Activity (Rattus norvegicus [20]): -56%; AUC(0-t) [21]: 1190 ng·h/mL |
| CC(C)N(C(=O)CN1C(=O)[C@H](NC(=O)Nc2cccc(C(=O)O)c2)C(=O)N(c2ccccc2)c2ccccc21)c1ccccc1 |  | 62.8 | < 8 | 499 (≈ 302 µg/mL) |  | 82 | 63.8 | 52.6 | 283 | 1.09 | 131 | 52 | Activity (Mus musculus [24]): 91.4%; dose excreted [25]: 65% |
| CC(C)N(Cc1ccccc1)C(=O)CN1C(=O)C(Cc2n[nH]c3ccccc23)c2nnc(-c3ccccc3)n2-c2ccccc21 (stereo unspecified) | inactive | 72.3 | 39.5 | 2.26 (≈ 1.35 µg/mL) | inactive | 86.3 | 481 | 21 | 522 | 3.16 | 48.5 | 43 |  |
